High-throughput results from PubChem BioAssay.
Only some compounds are listed: those with a hit (about 0.73% of all), similar ones and a draw of the others.
TNAP act hi DEA: TNAP (human) activation, high acceptor | AID 1136 | 200,000 tested, under 10 active | purified TNAP, CDP-star luminescence, 1 M DEA, 30 min; hits give high values; 0 = EDTA background, 1 = DMSO-only activity | activation factor at 20 µM;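 active means activation factor at least 2 at 20 µM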
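Control set: EDTA negative control, DMSO positive control / Assay system: human TNAP / Quantity: TNAP 1/800 final / Evaluation: TNAP activation factor scaled between EDTA and DMSO control wells / Measured by: luminescent substrate turnover signal / Compound dosing: one dose, 20 µM / Times: 30 min enzyme reaction at room temperature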
PKD1 inh: PKD1 (human) kinase inhibition | PKD1 kinase fluorescence polarization assay | inhibition, % (no concentration beside the values) | 200,000 compounds, 0.056% hits | AID 797; in the data active means inhibition above about 50%
Target sequence (Q15139 whole entry, looked up): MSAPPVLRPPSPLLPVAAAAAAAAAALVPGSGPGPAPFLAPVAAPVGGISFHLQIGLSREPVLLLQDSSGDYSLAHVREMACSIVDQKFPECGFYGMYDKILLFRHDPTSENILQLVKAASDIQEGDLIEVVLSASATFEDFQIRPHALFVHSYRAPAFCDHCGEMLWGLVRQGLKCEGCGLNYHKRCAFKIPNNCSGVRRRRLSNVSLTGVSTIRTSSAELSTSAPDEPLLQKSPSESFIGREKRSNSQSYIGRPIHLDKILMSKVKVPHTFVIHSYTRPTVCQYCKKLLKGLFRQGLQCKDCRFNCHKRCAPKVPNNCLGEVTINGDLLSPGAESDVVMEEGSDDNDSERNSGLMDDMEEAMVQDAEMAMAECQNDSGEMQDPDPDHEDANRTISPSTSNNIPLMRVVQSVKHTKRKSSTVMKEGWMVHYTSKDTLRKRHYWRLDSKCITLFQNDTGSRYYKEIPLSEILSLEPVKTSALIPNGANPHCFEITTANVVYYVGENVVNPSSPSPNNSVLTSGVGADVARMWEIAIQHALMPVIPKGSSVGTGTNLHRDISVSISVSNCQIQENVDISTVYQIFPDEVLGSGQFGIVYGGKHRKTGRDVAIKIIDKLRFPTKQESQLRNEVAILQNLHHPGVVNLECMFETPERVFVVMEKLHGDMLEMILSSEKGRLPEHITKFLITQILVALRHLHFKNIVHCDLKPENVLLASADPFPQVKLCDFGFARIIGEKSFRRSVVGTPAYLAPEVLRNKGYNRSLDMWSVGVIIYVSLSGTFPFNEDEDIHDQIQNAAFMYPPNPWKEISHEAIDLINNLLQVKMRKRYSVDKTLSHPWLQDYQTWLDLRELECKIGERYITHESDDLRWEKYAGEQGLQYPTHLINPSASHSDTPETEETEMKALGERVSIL
TNAP inh no acc: TNAP (human) inhibition, acceptor-free conditions; 200,000 compounds, 0.26% hits; AID 1012; purified TNAP, CDP-star luminescence, 30 min; inhibition, % at 20 µM; P05186;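 active means tissue-nonspecific alkaline phosphatase inhibition above about 50% at 20 µM in the single-dose screen, limit read from the data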;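 further: 0% = DMSO negative control and 100% = EDTA positive control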
Arbovirus inh: blocks arbovirus infection; arbovirus infection cell-based antiviral screen; inhibition, % at 10 µM; 200,000 compounds, 0.37% hits; in the data active means inhibition above about 30%
TNAP inh hi DEA: TNAP (human) inhibition, high acceptor; P05186; purified TNAP, CDP-star luminescence, 1 M DEA; inhibition, % at 20 µM; 200,000 compounds, 0.03% hits; AID 1135;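 active means over 50% inhibition of tissue-nonspecific alkaline phosphatase at 20 µM in the single-dose screen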;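 further: plate controls were DMSO wells for no effect and EDTA-quenched wells as full inhibition for full effect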
Active calls of the source: *.

COc1ccc(C(=O)/C=C/c2ccc(OC)c(Cn3nnc4ccccc43)c2)cc1 was read as TNAP act hi DEA 1, PKD1 inh 3, TNAP inh no acc -6, Arbovirus inh 37* and TNAP inh hi DEA -1.
`COC(=O)c1ccccc1NC(=O)CSc1n[nH]c(-c2cccnc2)n1` gave TNAP act hi DEA 0.7, PKD1 inh -2, TNAP inh no acc 69*, Arbovirus inh 24 and TNAP inh hi DEA 32.
For COc1ccc(-c2[nH]ncc2C=O)cc1 the results were TNAP act hi DEA 1, PKD1 inh 4, TNAP inh no acc 70*, Arbovirus inh -8 and TNAP inh hi DEA 3.
For CN1C2CCC1/C(=C\c1ccccc1F)C(=O)/C2=C/c1ccccc1F the results were TNAP act hi DEA 1, PKD1 inh -8, TNAP inh no acc -6, Arbovirus inh 8 and TNAP inh hi DEA 3.
For CCc1ccc(OCC(=O)N(CC)CC)cc1 the results were TNAP act hi DEA 1, PKD1 inh 3, TNAP inh no acc 6, Arbovirus inh 2 and TNAP inh hi DEA 1.
Screening CC1=Nc2ccc(C)cc2/C1=C/c1c(N)n2c(S(=O)(=O)C(C)C)nsc2nc1=O returned TNAP act hi DEA 1, PKD1 inh -3, TNAP inh no acc 3, Arbovirus inh 45* and TNAP inh hi DEA 4.
For O=C(c1ccccc1-n1cccn1)N1CCc2c([nH]c3ccccc23)C1c1ccccn1 (stereo unspecified) the results were TNAP act hi DEA 1.1, PKD1 inh 3, TNAP inh no acc -13, Arbovirus inh 0 and TNAP inh hi DEA -11.
`CCOc1ccc(C(c2c(C)[nH][nH]c2=O)c2c(C)[nH][nH]c2=O)cc1OC` gave TNAP act hi DEA 0.4, PKD1 inh -4, TNAP inh no acc 47, Arbovirus inh -11 and TNAP inh hi DEA 65*.
`COc1ccc(C(=O)Nc2ccc3cn[nH]c3c2)c(OC)c1` gave TNAP act hi DEA 1.1, PKD1 inh 1, TNAP inh no acc -10, Arbovirus inh -6 and TNAP inh hi DEA -5.
Screening CCCc1cc(C(=O)Nc2cc(Br)ccc2O)no1 returned TNAP act hi DEA 1, PKD1 inh -6, TNAP inh no acc 10, Arbovirus inh 35* and TNAP inh hi DEA -4.
`Cc1ccc2c(c1)c(Sc1ccccc1)c(CC(=O)O)n2C` gave TNAP act hi DEA 1, PKD1 inh -3, TNAP inh no acc 1, Arbovirus inh 31* and TNAP inh hi DEA 0.
Screening Cc1ccc(C(=O)Nc2sc3c(c2C(=O)O)CCCCC3)o1 returned TNAP act hi DEA 1.1, PKD1 inh -1, TNAP inh no acc -3, Arbovirus inh 47* and TNAP inh hi DEA -6.
O=C(c1n[nH]c2ccccc12)N1CCOCC1 was read as TNAP act hi DEA 1, PKD1 inh 1, TNAP inh no acc 22, Arbovirus inh 4 and TNAP inh hi DEA 1.
For CC(C)(C)c1nc2ccccc2c2nnc(SCC(=O)Nc3nc4ccccc4s3)n12 the results were TNAP act hi DEA 0.5, PKD1 inh 1, TNAP inh no acc 4, Arbovirus inh -5 and TNAP inh hi DEA 52*.
For NC(=S)c1cc2cc(Br)ccc2oc1=O the results were TNAP act hi DEA 0.9, PKD1 inh 7, TNAP inh no acc -127, Arbovirus inh -1 and TNAP inh hi DEA 12.
Screening Clc1ccc(-c2n[nH]c3c2CCCC3)cc1 returned TNAP act hi DEA 1, PKD1 inh -1, TNAP inh no acc 53*, Arbovirus inh 5 and TNAP inh hi DEA -4.
Screening CCC(=O)NC(=S)Nc1cc(C(=O)O)ccc1OC returned TNAP act hi DEA 1, PKD1 inh -2, TNAP inh no acc -6, Arbovirus inh -2 and TNAP inh hi DEA -2.
For CCN(CC)S(=O)(=O)c1ccc(C)c(NS(=O)(=O)c2cc(/C=C/C(=O)O)cc(OC)c2OC)c1 the results were TNAP act hi DEA 1, PKD1 inh -1, TNAP inh no acc -10, Arbovirus inh 5 and TNAP inh hi DEA -4.
For CCOC(=O)C1C(=O)Nc2nc3ccccc3n2C1C(C)C (stereo unspecified) the results were TNAP act hi DEA 1, PKD1 inh 2, TNAP inh no acc 92*, Arbovirus inh -3 and TNAP inh hi DEA 0.
CCOC(=O)C1CCCN(Cc2ccccc2Cl)C1 (stereo unspecified) was read as TNAP act hi DEA 1.1, PKD1 inh -8, TNAP inh no acc 0, Arbovirus inh 88* and TNAP inh hi DEA -6.
`CC(C)CCN1CCN(CCCn2cccn2)CC1CCO` (stereo unspecified) gave TNAP act hi DEA 1, PKD1 inh -9, TNAP inh no acc -10, Arbovirus inh 4 and TNAP inh hi DEA -4.
COc1ccccc1NC(=O)N1CCN(C)CC1 was read as TNAP act hi DEA 1, PKD1 inh -7, TNAP inh no acc -7, Arbovirus inh -5 and TNAP inh hi DEA -5.
N#Cc1c(-c2ccccc2)nc(SCC(=O)Nc2ccccc2)[nH]c1=O was read as TNAP act hi DEA 1, PKD1 inh -5, TNAP inh no acc 2, Arbovirus inh -2 and TNAP inh hi DEA 1.
Screening COc1ccc(NC(=O)c2ccccc2NS(C)(=O)=O)cc1OC returned TNAP act hi DEA 1, PKD1 inh 0, TNAP inh no acc -11, Arbovirus inh 9 and TNAP inh hi DEA -2.
Cc1c(NC(=O)Nc2ccccc2Cl)c(=O)n(-c2ccccc2)n1C was read as TNAP act hi DEA 1.1, PKD1 inh 4, TNAP inh no acc 0, Arbovirus inh 1 and TNAP inh hi DEA -7.
Screening CCOC(=O)c1cnc2c(-c3ccc(Cl)cc3)cnn2c1C returned TNAP act hi DEA 1, PKD1 inh 2, TNAP inh no acc -6, Arbovirus inh -4 and TNAP inh hi DEA -2.
For Cc1cccc(N2C(=O)C(Oc3ccc(Cl)cc3Cl)C2C=O)c1C (stereo unspecified) the results were TNAP act hi DEA 1, PKD1 inh -6, TNAP inh no acc -23, Arbovirus inh -20 and TNAP inh hi DEA -3.
`O=C(CSc1nc2ncccc2[nH]1)c1ccc(F)cc1` gave TNAP act hi DEA 1, PKD1 inh -7, TNAP inh no acc 54*, Arbovirus inh 0 and TNAP inh hi DEA -2.
`CCCSc1n[nH]c(NC(C)=O)n1` gave TNAP act hi DEA 1, PKD1 inh -4, TNAP inh no acc 96*, Arbovirus inh 4 and TNAP inh hi DEA -1.
Screening O=C(O)c1ccc(N2C(=O)/C(=C/c3ccc(-c4ccc([N+](=O)[O-])cc4)o3)C=C2c2ccccc2)cc1 returned TNAP act hi DEA 0.7, PKD1 inh -2, TNAP inh no acc 36, Arbovirus inh 106* and TNAP inh hi DEA 35.
For COc1ccc(-n2c(Cc3cccn3C)nnc2SCC(=O)Nc2cccc(Cl)c2)cc1 the results were TNAP act hi DEA 1, PKD1 inh -15, TNAP inh no acc -8, Arbovirus inh 36* and TNAP inh hi DEA -2.
For COc1ccc2cc(C3CC(c4ccco4)=NN3S(=O)(=O)c3ccccc3)c(Cl)nc2c1 (stereo unspecified) the results were TNAP act hi DEA 1, PKD1 inh -5, TNAP inh no acc 0, Arbovirus inh -5 and TNAP inh hi DEA 0.
